In ChEMBL document CHEMBL3875170, “2-Methyl-4/5-nitroimidazole derivatives potentiated against sexually transmitted Trichomonas: Design, synthesis, biology and 3D-QSAR study” (Eur J Med Chem, 2016):
Converted amounts (≈) assume the structure as drawn.

Tests used:
[1] = Cytotoxicity against human HeLa cells after 24 hrs by MTT assay; assay type: toxicity, cell-based
How it was run: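 HeLa cells seeded at 2 × 10⁴ per well in DMEM with 10% FCS, in triplicate, and held 24 h at 37 °C in 5% CO₂. Exposed to compound dilutions for 24 h; controls received 0.05% DMSO. MTT in PBS pH 7.4 added, formazan dissolved in DMSO, OD540 read. IC50 taken as the concentration killing 50% of cells.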

[2] = Selectivity index, ratio of IC50 for human HeLa cells to MIC for metronidazole resistant Trichomonas vaginalis ATCC 50143; assay type: toxicity, cell-based; conditions: read-out: Selectivity Index
How it was run: (§1)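 SI is HeLa IC50 divided by parasite MIC. HeLa cells seeded at 2 × 10⁴/well in triplicate in DMEM with 10% FCS, 24 h at 37 °C in 5% CO2. Medium then replaced with compound dilutions (0.05% DMSO controls) for 24 h. Viability by MTT read at OD540; IC50 is the concentration killing 50% of cells. MIC from 48 h trypan blue parasite killing in TYM.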

[3] = Selectivity index, ratio of IC50 for human HeLa cells to MIC for metronidazole sensitive Trichomonas vaginalis ATCC 33592; assay type: toxicity, cell-based; conditions: read-out: Selectivity Index; how it was run: as §1
[4] = system: Trichomonas vaginalis; test: Potency index, ratio of metronidazole MIC to compound MIC for metronidazole resistant Trichomonas vaginalis ATCC 50143; assay type: functional
[5] = system: Trichomonas vaginalis; test: Antiparasitic activity against metronidazole sensitive Trichomonas vaginalis ATCC 33592 after 48 hrs by trypan blue exclusion assay; assay type: functional; conditions: ATCC 33592, 48 h
[6] = system: Trichomonas vaginalis; test: Antiparasitic activity against metronidazole resistant Trichomonas vaginalis ATCC 50143 after 48 hrs by trypan blue exclusion assay; assay type: functional; conditions: ATCC 50143, 48 h
How it was run: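 T. vaginalis trophozoites ([…]), log phase, grown in TYM with 10% FCS, vitamin mix and penicillin/streptomycin at 37 °C. Test agents from DMSO stocks serially diluted in TYM; DMSO/TYM vehicle controls. Anaerobic incubation at 37 °C with microscopic viability checks from 3 to 48 h by trypan blue exclusion. MIC is the lowest concentration killing all cells by 48 h. Repeated three times.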

[7] = system: Trichomonas vaginalis; test: Potency index, ratio of metronidazole MIC to compound MIC for metronidazole sensitive Trichomonas vaginalis ATCC 33592; assay type: functional

Row | Compound | IC50 at 24 h [1] | selectivity ratio [2] | selectivity ratio [3] | Ratio [4] | MIC [5] | MIC [6] | Ratio [7]
1 | CCOC(=O)N1CCN(C(=S)SCC(O)Cn2c([N+](=O)[O-])cnc2C)CC1 (racemic) | 1.61 mM | 26 | 107 | <=12.7 | 15 µM (≈ 6.25 µg/mL) | 60 µM (≈ 25 µg/mL) | <=2.4
2 | Cc1ncc([N+](=O)[O-])n1CC(O)CN1CCN(c2cccc(Cl)c2Cl)CC1 (racemic) | > 5 mM | > 33 | > 265 | <=12.7 | 18.9 µM (≈ 7.81 µg/mL) | 151 µM (≈ 62.5 µg/mL) | <=2.4
3 | CCCCN1CCN(C(=S)SCC(O)Cn2c([N+](=O)[O-])cnc2C)CC1 (racemic) | 1.91 mM | 61 | 122 | <=12.7 | 15.6 µM (≈ 6.26 µg/mL) | 31.2 µM (≈ 12.5 µg/mL) | <=2.4
4 | Cc1ncc([N+](=O)[O-])n1CC(O)CSC(=S)N1CCC(C)CC1 (racemic) | 1.82 mM | 26 | 104 | 2.5 - 12.6 | 17.4 µM (≈ 6.26 µg/mL) | 69.8 µM (≈ 25 µg/mL) | <=2.4
5 | Cc1ncc([N+](=O)[O-])n1CC(O)CSC(=S)N1CCCC(C)C1 (racemic) | 0.609 mM | 8 | 35 | 2.5 - 12.6 | 17.4 µM (≈ 6.26 µg/mL) | 69.8 µM (≈ 25 µg/mL) | <=2.4
6 | Cc1ncc([N+](=O)[O-])n1CC(O)CSC(=S)N1CCN(c2cccc(Cl)c2Cl)CC1 (racemic) | 1 mM | 7 | 62 | <=12.7 | 16 µM (≈ 7.83 µg/mL) | 128 µM (≈ 62.7 µg/mL) | <=2.4
7 | Cc1ncc([N+](=O)[O-])n1CC(O)CSC(=S)N1CCN(c2ccccc2F)CC1 (racemic) | 3.24 mM | 56 | 227 | <=12.7 | 14.2 µM (≈ 6.25 µg/mL) | 56.9 µM (≈ 25 µg/mL) | <=2.4
8 | Cc1ncc([N+](=O)[O-])n1CC(O)CN1CCN(c2ccccc2F)CC1 (racemic) | > 5 mM | > 14 | > 116 | <=12.7 | 43 µM (≈ 15.6 µg/mL) | 344 µM (≈ 125 µg/mL) | –
9 | CCN1CCN(CC(O)Cn2c([N+](=O)[O-])cnc2C)CC1 (racemic) | 4.94 mM | 47 | 407 | <=12.7 | 12.1 µM (≈ 3.6 µg/mL) | 105 µM (≈ 31.3 µg/mL) | <=2.4
10 | Cc1ncc([N+](=O)[O-])n1CC(O)CSC(=S)N1CCN(c2ncccn2)CC1 (racemic) | 2.04 mM | 69 | 69 | 12.3 | 29.6 µM (≈ 12.5 µg/mL) | 29.6 µM (≈ 12.5 µg/mL) | –
11 | Cc1ncc([N+](=O)[O-])n1CC(O)CN1CCC(Cc2ccccc2)CC1 (racemic) | 1.43 mM | 10 | 40 | <=12.7 | 34.9 µM (≈ 12.5 µg/mL) | 140 µM (≈ 50.1 µg/mL) | –
12 | Cc1ncc([N+](=O)[O-])n1CC(O)CN1CCOCC1 (racemic) [MORINIDAZOLE] | > 5 mM | > 54 | > 108 | <=12.7 | 46.3 µM (≈ 12.5 µg/mL) | 92.6 µM (≈ 25 µg/mL) | –
13 | Cc1ncc([N+](=O)[O-])n1CC(O)CN1CCN(c2cccc(Cl)c2)CC1 (racemic) | 1.44 mM | 4 | 10 | <=12.7 | 132 µM (≈ 50.1 µg/mL) | 330 µM (≈ 125 µg/mL) | –
14 | Cc1ncc([N+](=O)[O-])n1CC(O)CSC(=S)N1CCCC1 (racemic) | 1.34 mM | 9 | 35 | 2.5 - 12.6 | 37.9 µM (≈ 12.5 µg/mL) | 152 µM (≈ 50.1 µg/mL) | –
15 | Cc1ncc([N+](=O)[O-])n1CC(O)CN1CCN(c2ncccn2)CC1 (racemic) | 3.93 mM | 43 | 174 | <=12.7 | 22.5 µM (≈ 7.82 µg/mL) | 90 µM (≈ 31.3 µg/mL) | –
16 | Cc1ncc([N+](=O)[O-])n1CC(O)CSC(=S)N1CCOCC1 (racemic) | 4.52 mM | 31 | 125 | 2.5 - 12.6 | 36.1 µM (≈ 12.5 µg/mL) | 144 µM (≈ 50.1 µg/mL) | –
17 | Cc1ncc([N+](=O)[O-])n1CC(O)CN1CCC(C)CC1 (racemic) | > 5 mM | > 28 | > 113 | <=12.7 | 44.3 µM (≈ 12.5 µg/mL) | 177 µM (≈ 50.1 µg/mL) | –
18 | Cc1nc([N+](=O)[O-])cn1CC(O)Cn1c([N+](=O)[O-])cnc1C (racemic) | 4.35 mM | 43 | 86 | <=12.7 | 50.4 µM (≈ 15.6 µg/mL) | 101 µM (≈ 31.3 µg/mL) | –
19 | Cc1ncc([N+](=O)[O-])n1CC(O)Cn1cncn1 (racemic) | 4.97 mM | 50 | 160 | <=12.7 | 31 µM (≈ 7.82 µg/mL) | 99.2 µM (≈ 25 µg/mL) | –
20 | Cc1ncc([N+](=O)[O-])n1CC(O)CSC(=S)N1CCN(c2ccccn2)CC1 (racemic) | 2.97 mM | 20 | 100 | <=12.7 | 29.6 µM (≈ 12.5 µg/mL) | 148 µM (≈ 62.6 µg/mL) | –
21 | Cc1ncc([N+](=O)[O-])n1CC(O)Cn1nccn1 (racemic) | > 5 mM | > 102 | > 161 | <=12.7 | 31 µM (≈ 7.82 µg/mL) | 49.6 µM (≈ 12.5 µg/mL) | –
22 | CCN(CC)C(=S)SCC(O)Cn1c([N+](=O)[O-])cnc1C (racemic) | 2.46 mM | 32 | 65 | <=12.7 | 37.6 µM (≈ 12.5 µg/mL) | 75.3 µM (≈ 25 µg/mL) | –
23 | Cc1ncc([N+](=O)[O-])n1CC(O)Cn1cnc2ccccc21 (racemic) | 4.53 mM | 54 | 181 | <=12.7 | 25.9 µM (≈ 7.82 µg/mL) | 83 µM (≈ 25 µg/mL) | –
24 | Cc1ncc([N+](=O)[O-])n1CC(O)Cn1nnc2ccccc21 (racemic) | 4.24 mM | 103 | 169 | <=12.7 | 25.9 µM (≈ 7.82 µg/mL) | 41.4 µM (≈ 12.5 µg/mL) | –
25 | Cc1nc([N+](=O)[O-])cn1CC(O)CSC(=S)N1CCN(c2ccccc2)CC1 (racemic) | > 5 mM | > 16 | > 227 | <=12.7 | 22.7 µM (≈ 9.56 µg/mL) | 297 µM (≈ 125 µg/mL) | –
